Experimental findings from ChEMBL document CHEMBL1156980, “Synthesis and biological evaluation of 8-oxoadenine derivatives as toll-like receptor 7 agonists introducing the antedrug concept” (J Med Chem, 2010) are described below.

A short description of series [1]: Half life in human plasma by […] analysis.
The target of series [2] is T1, Toll-like receptor 7 (Homo sapiens, UniProt Q9NYK1).
T1 sequence (Q9NYK1 whole entry): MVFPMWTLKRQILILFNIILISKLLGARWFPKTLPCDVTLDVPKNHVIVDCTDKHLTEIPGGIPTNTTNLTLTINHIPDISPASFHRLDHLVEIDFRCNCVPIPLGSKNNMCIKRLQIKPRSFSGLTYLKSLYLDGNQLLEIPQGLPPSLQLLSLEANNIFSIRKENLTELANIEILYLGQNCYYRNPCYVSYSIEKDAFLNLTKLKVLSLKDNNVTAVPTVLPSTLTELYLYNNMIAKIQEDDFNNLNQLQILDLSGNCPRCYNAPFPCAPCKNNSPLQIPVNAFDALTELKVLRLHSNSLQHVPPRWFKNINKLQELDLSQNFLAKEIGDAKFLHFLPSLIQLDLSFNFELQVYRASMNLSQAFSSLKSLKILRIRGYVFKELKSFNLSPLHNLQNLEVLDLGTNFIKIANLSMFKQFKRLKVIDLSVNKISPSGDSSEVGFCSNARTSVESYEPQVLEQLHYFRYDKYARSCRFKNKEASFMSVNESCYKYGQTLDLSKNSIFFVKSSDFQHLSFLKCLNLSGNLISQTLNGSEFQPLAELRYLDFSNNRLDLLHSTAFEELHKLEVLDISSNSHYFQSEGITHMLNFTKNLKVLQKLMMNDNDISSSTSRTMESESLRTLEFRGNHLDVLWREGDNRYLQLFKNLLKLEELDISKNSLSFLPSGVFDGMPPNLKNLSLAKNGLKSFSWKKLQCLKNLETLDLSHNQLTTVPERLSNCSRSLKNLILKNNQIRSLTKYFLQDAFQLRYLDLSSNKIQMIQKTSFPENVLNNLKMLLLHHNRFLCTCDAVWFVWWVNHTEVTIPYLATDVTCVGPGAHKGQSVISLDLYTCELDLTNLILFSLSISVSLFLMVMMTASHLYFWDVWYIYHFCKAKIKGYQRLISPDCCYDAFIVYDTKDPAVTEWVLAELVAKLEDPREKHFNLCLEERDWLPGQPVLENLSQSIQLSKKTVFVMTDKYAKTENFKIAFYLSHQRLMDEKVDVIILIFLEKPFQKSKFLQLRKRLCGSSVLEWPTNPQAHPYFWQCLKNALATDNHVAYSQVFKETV
Put plainly: Agonist activity at human TLR7 expressed in HEK293 cells coexpressing pNiFty2-SEAP reporter by reporter gene assay. The series is classed as functional, cell-based. The essentials:
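HEK293 cells stably transfected with human TLR7 and an NF-kB-driven SEAP reporter; agonist activity read as reporter output and expressed as EC50.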
On the technique in general: In a reporter assay the amount or activity of a reporter protein is the signal.

The nature of series [3]: Half life in rat plasma by […] analysis. Type of series: ADME, cell-free.
The subject of series [4] is PBMC. The series is described as follows: Induction of type 1 IFN secretion in human PBMC at 300 nM after 18 hrs by ELISA. Type of series: cell-based. The conditions noted are these: 0.3 µM. In general terms: ELISA stands for enzyme-linked immunosorbent assay.
Series [5] has as its system PBMC. The series is described as follows: Induction of type 1 IFN secretion in human PBMC at 1000 nM after 18 hrs by ELISA. Type of series: cell-based. The conditions noted are these: 1 µM.
Series [6] has as its system PBMC. Put plainly: Induction of type 1 IFN secretion in human PBMC at 100 nM after 18 hrs by ELISA. Type of series: cell-based. The conditions noted are these: 0.1 µM.
Series [7] deals with PBMC. Put plainly: Induction of type 1 IFN secretion in human PBMC at 30 nM after 18 hrs by ELISA. Type of series: cell-based. To be noted: 0.03 µM.
Series [8] deals with Rattus norvegicus. Put plainly: Antiinflammatory activity in ovalbumin and […] hydroxide adjuvant-sensitized intratracheally dosed Brown Norway rat assessed as inhibition of allergen-induced eosinophils influx administered 2 hrs before allergen challenge measured after 24 hrs. Type of series: functional, organism-based.
The target of series [9] is T2, Toll-like receptor 8 (Homo sapiens, UniProt Q9NR97).
T2 sequence (Q9NR97 whole entry): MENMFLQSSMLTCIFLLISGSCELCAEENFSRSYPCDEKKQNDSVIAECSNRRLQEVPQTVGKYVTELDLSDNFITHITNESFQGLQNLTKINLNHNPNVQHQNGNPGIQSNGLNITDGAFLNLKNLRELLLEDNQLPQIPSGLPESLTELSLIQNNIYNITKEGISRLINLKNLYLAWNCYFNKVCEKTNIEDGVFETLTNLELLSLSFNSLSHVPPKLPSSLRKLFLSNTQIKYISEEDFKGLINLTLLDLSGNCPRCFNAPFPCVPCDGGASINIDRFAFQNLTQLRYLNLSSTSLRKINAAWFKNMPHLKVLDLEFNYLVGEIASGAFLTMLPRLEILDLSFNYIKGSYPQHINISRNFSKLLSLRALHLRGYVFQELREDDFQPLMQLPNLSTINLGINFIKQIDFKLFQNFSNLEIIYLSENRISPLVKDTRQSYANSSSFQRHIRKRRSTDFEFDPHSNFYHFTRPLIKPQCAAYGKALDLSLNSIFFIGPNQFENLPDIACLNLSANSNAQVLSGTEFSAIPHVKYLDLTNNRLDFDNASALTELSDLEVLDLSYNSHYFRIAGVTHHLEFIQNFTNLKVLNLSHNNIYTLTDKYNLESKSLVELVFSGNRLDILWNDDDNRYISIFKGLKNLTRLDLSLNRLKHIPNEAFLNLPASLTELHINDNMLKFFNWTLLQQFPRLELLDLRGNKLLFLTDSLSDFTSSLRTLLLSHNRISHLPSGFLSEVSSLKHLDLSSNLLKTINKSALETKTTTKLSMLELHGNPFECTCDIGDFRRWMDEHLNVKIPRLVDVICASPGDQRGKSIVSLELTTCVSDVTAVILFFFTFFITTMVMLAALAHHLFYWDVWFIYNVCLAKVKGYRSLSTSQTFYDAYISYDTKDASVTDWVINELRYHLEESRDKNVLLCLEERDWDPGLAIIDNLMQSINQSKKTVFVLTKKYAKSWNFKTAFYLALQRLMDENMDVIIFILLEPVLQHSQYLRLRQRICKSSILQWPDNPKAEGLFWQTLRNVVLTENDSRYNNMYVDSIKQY
Put plainly: Agonist activity at TLR8. The series is classed as functional.

Series [10] concerns PBMC. The series is described as follows: Induction of type 1 IFN secretion in human PBMC at 10 nM after 18 hrs by ELISA. Type of series: cell-based. The conditions noted are these: 0.01 µM.
Series [11] concerns PBMC. Put plainly: Induction of type 1 IFN secretion in human PBMC at 3 nM after 18 hrs by ELISA. Type of series: cell-based. To be noted: 0.003 µM.
Series [12] relates to PBMC. The series is described as follows: Induction of type 1 IFN secretion in human PBMC at 3000 nM after 18 hrs by ELISA. The series is classed as cell-based. To be noted: 3 µM. The procedure, abridged: (§1)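 Human peripheral blood mononuclear cells incubated with compound; IFN in culture supernatants quantified by human ELISA.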
For series [13], the system named is PBMC. Put plainly: Induction of type 1 IFN secretion in human PBMC at 10000 nM after 18 hrs by ELISA. The series is classed as cell-based. The conditions noted are these: 10 µM. The procedure, abridged:
as §1

Series [14] has as its system Rattus norvegicus. Put plainly: Antiinflammatory activity in ovalbumin and […] hydroxide adjuvant-sensitized Brown Norway rat assessed as inhibition of allergen-induced eosinophils influx at 1 mg/kg, intratracheally administered 2 hrs before allergen challenge measured after 24 hrs. Type of series: functional, organism-based. The arrangement: dose 1 mg/kg.
For series [15], the system named is Rattus norvegicus. Put plainly: Induction of IFN secretion in Brown Norway rat plasma at up to 10 mg/kg, intratracheally measured after 2 to 24 hrs by CPE reduction assay. Type of series: organism-based. The arrangement: dose 10 mg/kg, route endotracheal. The conditions noted are these: in vivo, inhaled_or_intranasal.
Series [16] deals with Rattus norvegicus. Put plainly: Induction of IFN secretion in Brown Norway rat plasma at 0.1 mg/kg, intratracheally measured after 2 to 24 hrs by CPE reduction assay. To be noted: in vivo, inhaled_or_intranasal. The arrangement: dose 0.1 mg/kg, route endotracheal. The series is classed as organism-based.

Structures are written as SMILES. Active and inactive are the calls of the source.

Usually half-life stands for the time needed for the level to fall by half in the phase considered. Lower therefore signals fast loss. By EC50 is commonly meant the concentration at which the effect is half-maximal. As to `CCCCOc1nc(N)c2[nH]c(=O)n(Cc3ccc(CC(=O)OC)cc3)c2n1`, the half-life in series [1] came to 21.9 min. In series [2], a half-maximal effect (EC50) was put at 10.3 nM.
For `CCCCOc1nc(N)c2[nH]c(=O)n(Cc3ccccc3CC(=O)OC)c2n1` the same measures were > 98 min and 467 nM.
For `CCCCOc1nc(N)c2[nH]c(=O)n(Cc3cccc(CC(=O)OC)c3)c2n1`, the values for the half-life in [3] and in series [1] were < 0.04 min and 2.6 min, respectively. For the same molecule, the Activity was 8.37 nM in [4]; 6.2 nM in [5]; 8.17 nM in [6]; 4.71 nM in series [7]; “Dose-dependent effect” in series [8]; 1.61 nM in [10]. Also, the Activity in series [11] was < 1.25 nM. For the same molecule, the EC50 in series [9] is > 10000 nM; in [2] it was 50.1 nM.
Consider `COCCOc1nc(N)c2[nH]c(=O)n(Cc3cccc(CC(=O)OC)c3)c2n1`, for which the half-life in series [1] amounted to 1.4 min. The molecule further gave an EC50 in series [2] of 312 nM.
For `CCCCOc1nc(N)c2[nH]c(=O)n(Cc3ccc(OC)c(CC(=O)OC)c3)c2n1`, in that order: > 98 min and 8.1 nM.
For `CCCCOc1nc(N)c2[nH]c(=O)n(Cc3ccccc3C(=O)OC)c2n1` the same measures were > 98 min and 609 nM.
With `COCCOc1nc(N)c2[nH]c(=O)n(Cc3ccccc3)c2n1`, it took 399 nM to reach a half-maximal effect in series [2] (EC50).
For `CCCCOc1nc(N)c2[nH]c(=O)n(Cc3ccc(C(=O)OC)cc3)c2n1`, the half-life in [1] is > 98 min. Also, the response in series [2] was half-maximal at 72.9 nM (EC50).
With `CCCCOc1nc(N)c2nc(O)n(Cc3ccccc3)c2n1`, in series [2], the EC50 amounted to 63.7 nM.
Turning to `CCCCOc1nc(N)c2[nH]c(=O)n(Cc3cccc(CCC(=O)OC)c3)c2n1`, the half-life in series [1] was > 98 min. In [2], this molecule yielded an EC50 of 87.5 nM.
For `CCCCOc1nc(N)c2[nH]c(=O)n(Cc3ccc(F)c(CC(=O)OC)c3)c2n1` the same measures were 13.1 min and 25.7 nM.
For `CCCCOc1nc(N)c2[nH]c(=O)n(Cc3cccc(CC(=O)OCC)c3)c2n1`, the half-life in series [1] was 9 min. The molecule further showed an EC50 in [2] of 188 nM.
For the molecule `CCCCOc1nc(N)c2[nH]c(=O)n(Cc3cccc(CC(=O)O)c3)c2n1`, the Activity in [4] is reported as < 1.25 nM; in [5], < 1.25 nM; in series [6], < 1.25 nM; in [7], < 1.25 nM; in series [12], 1.25 nM; in [13] it was 1.25 nM.
Regarding `CCCCOc1nc(N)c2[nH]c(=O)n(Cc3cc(CC(=O)OC)ccc3OC)c2n1`, in [1], the half-life stood at 98 min. Besides, the midpoint of the response in series [2], the EC50, lay at 108 nM.
Regarding `CCOCc1nc2c(N)nc3ccccc3c2n1CC(C)(C)O` [RESIQUIMOD], the result in [14] was Active. The Activity is 7.26 nM in [4]; 7.75 nM in series [5]; 5.61 nM in [6]; 1.25 nM in series [7]; “Non-toxic” in series [15]; “Toxic” in series [16]. In series [10], the Activity is reported as < 1.25 nM.
As to `CCCCOc1nc(N)c2[nH]c(=O)n(Cc3cccc(C(C)C(=O)OC)c3)c2n1` (stereo unspecified), in series [1], the half-life was > 98 min. Further, the EC50 in [2] came to 75 nM.
For `CCCCOc1nc(N)c2[nH]c(=O)n(Cc3cccc(C(=O)OC)c3)c2n1`, the half-life in series [1] is > 98 min. Moreover, the EC50 in series [2] was 51.5 nM.
